Source: ChEMBL document CHEMBL5712078, “BRD9 Inhibition, Alone or in Combination with Cytostatic Compounds as a Therapeutic Approach in Rhabdoid Tumors” (Int J Mol Sci, 2017)
Active and inactive are the calls of the source. The calls are words filed in the database; no cut-off is given here.

Assays:
BT-12 [1] = experiment: Synergistic cytotoxicity against human BT-12 cells assessed as combination index incubated for 72 hrs in presence of carboplatin by MTT-based Chou-Talalay method; assay type: functional
Summary of the method: (§1)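 MTT combination assay. BT12 in IMDM/20% FBS at 5000 cells/well; G401 in DMEM/10% FBS. Drugs added 24 h after seeding, with I-BRD9 and cytostatic at a fixed 10:1 ratio (final ranges 0.001–100 µM and 0.0001–10 µM). After 72 h: MTT for 3 h, dissolved in isopropanol/0.04 N HCl, read at 570/630 nm. Technical triplicates, ≥3 independent runs; combination index by Chou–Talalay median-effect analysis.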

BT-12 [2] = experiment: Induction of apoptosis in human BT-12 cells assessed as necrotic cells incubated for 72 hrs by flow cytometry analysis; assay type: functional, cell-based; settings: dose 5-20 µM
Summary of the method: (§2)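 Annexin V/PI flow assay. G401 at 10,000 cells/mL and BT12 or Chla266 at 30,000 cells/mL were seeded in 12-well plates. Next day medium was replaced with medium holding I-BRD9 or BI-9564 at 0, 5, 10 or 20 µM final for 72 h. Cells were washed in PBS, stained with FITC-Annexin V and propidium iodide for 15 min in the dark at room temperature, then read by flow cytometry. Percentage of dead cells, n ≥3, mean ± SD, one-way ANOVA versus control.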

BT-12 [3] = experiment: Induction of cell cycle arrest in human BT-12 cells assessed as accumulation of cells at G1 phase at 20 uM incubated for 72 hrs by flow cytometry analysis (reference value: 69+/-1.9%); assay type: functional
Summary of the method: (§3)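 Cell cycle. Seeding and 72 h treatment as for the apoptosis assay, with I-BRD9 or BI-9564 at 0, 5, 10 or 20 µM final. A 100 µL cell suspension was stained with DAPI and read by flow cytometry. Percentage of cells in G1, n ≥3, mean ± SD, one-way ANOVA versus control.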

G-401 [4] = experiment: Induction of cell cycle arrest in human G-401 cells assessed as accumulation of cells at G1 phase incubated for 72 hrs by flow cytometry analysis; assay type: functional, cell-based; settings: dose 5-20 µM
Summary of the method: (§4)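 72 h DAPI flow-cytometry cell-cycle assay. Chla266 in IMDM/20% FBS seeded at 30,000 cells/mL; G401 in DMEM/10% FBS at 10,000 cells/mL; 1 mL/well, 37 °C, 5% CO2. Next day the medium was replaced with inhibitor at final 0, 5, 10 or 20 µM. Cells were harvested, PBS-washed, and the G1 percentage was read. n ≥ 3, mean ± SD, one-way ANOVA vs control.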

CHLA-266 [5] = experiment: Anti-proliferative activity against human CHLA-266 cells assessed as cell viability incubated for 144 hrs by MTT assay; assay type: functional, cell-based; settings: CHLA-266, 144 h
Summary of the method: (§5)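 MTT proliferation assay. Cells were seeded at 3000 (BT16, KD, G401) or 5000 (BT12, Chla266) cells per well and drug was added after 24 h, final 0.001–100 µM. Read at 72 or 144 h; 144 h wells got fresh medium and drug on day 3. MTT for 3 h, formazan dissolved in isopropanol/0.04 N HCl, absorbance at 570/630 nm. Technical triplicates, ≥3 independent runs, IC50 derived.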

G-401 [6] = experiment: Induction of cell cycle arrest in human G-401 cells assessed as accumulation of cells at G1 phase at 20 uM incubated for 72 hrs by flow cytometry analysis (reference value: 51.7+/-2%); assay type: functional; summary of the method: as §4
BT-12 [7] = experiment: Induction of apoptosis in human BT-12 cells assessed as necrotic cells at 20 uM incubated for 72 hrs by flow cytometry analysis (Rvb= 9.1+/-2.8 %); assay type: functional; summary of the method: as §2
G-401 [8] = experiment: Anti-proliferative activity against human G-401 cells assessed as inhibition cell growth incubated for 72 hrs in presence of vincristine by MTT-based Chou-Talalay method; assay type: functional; settings: G-401, 72 h
Summary of the method: (§6)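 Combination MTT assay. I-BRD9 and carboplatin, doxorubicin or vincristine were given together at a fixed 10:1 ratio, with cytostatics 0.0001–10 µM final, added 24 h after seeding. MTT read-out at 570/630 nm after 3 h formazan solubilisation. Combination index from the Chou–Talalay median-effect method: CI <1 synergism, CI >1 antagonism. n ≥3.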

BT-12 [9] = experiment: Induction of cell cycle arrest in human BT-12 cells assessed as accumulation of cells at G1 phase incubated for 72 hrs by flow cytometry analysis; assay type: functional, cell-based; settings: dose 5-20 µM; summary of the method: as §3
BT-12 [10] = experiment: Synergistic cytotoxicity against human BT-12 cells assessed as combination index incubated for 72 hrs in presence of vincristine by MTT-based Chou-Talalay method; assay type: functional; summary of the method: as §1
[11] = Anti-proliferative activity against human KD cells assessed as cell viability incubated for 72 hrs by MTT assay; assay type: functional, cell-based; summary of the method: as §5
CHLA-266 [12] = experiment: Induction of apoptosis in human CHLA-266 cells assessed as necrotic cells at 5 uM incubated for 72 hrs by flow cytometry analysis (Rvb= 5.0+/-0.3 %)
CHLA-266 [13] = experiment: Induction of cell cycle arrest in human CHLA-266 cells assessed as accumulation of cells at G1 phase at 5 uM incubated for 72 hrs by flow cytometry analysis (reference value: 74.2+/-3.6%); assay type: functional; summary of the method: as §3
BT-12 [14] = experiment: Anti-proliferative activity against human BT-12 cells assessed as cell viability incubated for 72 hrs by MTT assay; assay type: functional, cell-based; settings: BT-12, 72 h; summary of the method: as §5
CHLA-266 [15] = experiment: Induction of apoptosis in human CHLA-266 cells assessed as necrotic cells at 10 uM incubated for 72 hrs by flow cytometry analysis (Rvb= 5.0+/-0.3 %)
CHLA-266 [16] = experiment: Cytotoxicity against human CHLA-266 cells assessed as change in cell viability at 5 to 20 uM treated for 72 hrs; assay type: functional, cell-based; settings: dose 5-20 µM; summary of the method: as §2
G-401 [17] = experiment: Anti-proliferative activity against human G-401 cells assessed as cell viability incubated for 72 hrs by MTT assay; assay type: functional, cell-based; settings: G-401, 72 h; summary of the method: as §5
G-401 [18] = experiment: Induction of apoptosis in human G-401 cells assessed as necrotic cells at 5 uM incubated for 72 hrs by flow cytometry analysis (Rvb= 5.7+/-1.9 %); assay type: functional; summary of the method: as §2
BT-12 [19] = experiment: Anti-proliferative activity against human BT-12 cells assessed as inhibition cell growth incubated for 72 hrs in presence of doxorubicin by MTT-based Chou-Talalay method; assay type: functional; settings: BT-12, 72 h; summary of the method: as §6
CHLA-266 [20] = experiment: Induction of apoptosis in human CHLA-266 cells assessed as necrotic cells incubated for 72 hrs by flow cytometry analysis; assay type: functional, cell-based; settings: dose 5-20 µM; summary of the method: as §2
CHLA-266 [21] = experiment: Induction of cell cycle arrest in human CHLA-266 cells assessed as accumulation of cells at G1 phase at 10 uM incubated for 72 hrs by flow cytometry analysis (reference value: 74.2+/-3.6%); assay type: functional; summary of the method: as §3
BT-12 [22] = experiment: Induction of apoptosis in human BT-12 cells assessed as necrotic cells at 10 uM incubated for 72 hrs by flow cytometry analysis (reference value: 9.1+/-2.8 %); assay type: functional; summary of the method: as §2

CCn1cc(-c2cccc(C(F)(F)F)c2)c2sc(C(=N)NC3CCS(=O)(=O)CC3)cc2c1=O
CI (BT-12 [1]): 1.01
Activity (BT-12 [2]): Dose-Dependent Effect
Activity (BT-12 [3]): 85.6%
Activity (G-401 [4]): Dose-Dependent Effect
IC50 (CHLA-266 [5]): 24.7 µM
Activity (G-401 [6]): 65.5%
Activity (BT-12 [7]): 34.6%
IC50 (G-401 [8]): 0.008 µM
Activity (BT-12 [9]): Dose-Dependent Effect
CI (BT-12 [10]): 96.1
IC50 [11]: 8.1 µM
Activity (CHLA-266 [12]): 7.7%
Activity (CHLA-266 [13]): 79.5%
IC50 (BT-12 [14]): 21.2 µM
Activity (CHLA-266 [15]): 11.7%
Activity (CHLA-266 [16]): Active
IC50 (G-401 [17]): 13.4 µM
Activity (G-401 [18]): 7.7%
IC50 (BT-12 [19]): 0.94 µM
Activity (CHLA-266 [20]): Dose-Dependent Effect
Activity (CHLA-266 [21]): 82.7%
Activity (BT-12 [22]): 17.6%
